# Assay outcomes (PubChem)
# RanGTP-Imp inh: inhibitors of RanGTP-importin-beta interaction, primary screen, biochemical, FRET, CFP-Ran, YFP-importin-beta, homogeneous; actives 1.1% (n = 300,000); cell-free CFP-Ran/YFP-importin-beta FRET ratio; inhibition, % (no concentration beside the values);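 active = more than half of the replicate wells show a fall in the fluorescence ratio signal beyond about 16%, limit read from the data, passing the limit was not always enough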;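 also: 0% = DMSO wells and 100% = Ran loaded with GDP instead of GTP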
# Runt-CBFb FRET: Runt domain-CBFb interaction inhibition; Q01196+Q13951; Cerulean-Runt/Venus-CBFb FRET ratio 530/480, 1 h; inhibition, % at 20 µM; actives 0.46% (n = 220,000); AID 1496;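 active = inhibition over about 50% at 20 µM in the single-dose screen, limit read from the data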;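 also: 0% = DMSO wells and 100% = excess unlabeled CBFb competitor control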
# Target sequence (Q01196 whole entry, looked up, the tested form may be a part): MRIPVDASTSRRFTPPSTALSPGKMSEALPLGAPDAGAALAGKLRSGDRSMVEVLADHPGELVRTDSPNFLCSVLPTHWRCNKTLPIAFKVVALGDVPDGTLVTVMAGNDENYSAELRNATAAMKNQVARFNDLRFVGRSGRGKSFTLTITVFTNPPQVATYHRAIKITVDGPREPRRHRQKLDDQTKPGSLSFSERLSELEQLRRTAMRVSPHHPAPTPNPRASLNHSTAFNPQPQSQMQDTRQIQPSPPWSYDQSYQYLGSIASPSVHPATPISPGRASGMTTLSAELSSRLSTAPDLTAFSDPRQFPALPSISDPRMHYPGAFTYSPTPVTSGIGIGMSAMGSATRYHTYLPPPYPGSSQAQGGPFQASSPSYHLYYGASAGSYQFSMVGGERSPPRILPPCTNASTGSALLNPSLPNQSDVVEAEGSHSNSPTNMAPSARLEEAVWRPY
# Target sequence (Q13951 whole entry, looked up, the tested form may be a part): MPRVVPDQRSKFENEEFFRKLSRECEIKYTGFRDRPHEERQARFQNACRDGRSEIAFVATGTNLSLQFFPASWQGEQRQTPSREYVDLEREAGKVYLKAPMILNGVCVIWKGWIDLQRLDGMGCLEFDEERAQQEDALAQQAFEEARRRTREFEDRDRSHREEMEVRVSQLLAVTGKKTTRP
#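 Measured by: fluorescence energy transfer, 422 nm excitation, 530/480 nm emission; test system: Cerulean-tagged RUNX1 Runt domain (FRET donor) fusion protein; buffer or medium: Tris pH 7.5 buffer with BSA; compound: one dose, 20 µM compound, 1% DMSO; times: two 1 h room-temperature incubations shielded from light; benchmarks: unlabeled CBFb 5 µM, positive control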
# CaV13 ICDI inh: Primary screen for inhibitors of IQ motif and Ca2+-dependent inactivation inhibitor domain binding in CACNA1D, Förster resonance energy transfer in living cells, …; HEK cells, CFP/YFP FRET ICDI-IQ, plate reader, 10 min; percent FRET-ratio fall versus neutral wells; inhibition, % at 12.3 µM; actives 0.098% (n = 340,000); AID 743397;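 active = mean replicate inhibition of at least 30% and at least 1% of replicates passing that level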;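 also: 0% = median of the neutral control wells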
# Runt-SMMHC FRET: Runt domain-CBFb-SMMHC interaction inhibition. actives 0.74% (n = 220,000). inhibition, % at 20 µM. AID 1434. Q01196+Q13951. Cerulean-Runt/Venus-CBFb-SMMHC FRET ratio 530/480, 1 h;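 active = mean inhibition across duplicate retests at 20 µM reaching about 50%, limit read from the data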;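 also: 0% = DMSO wells and 100% = wells with excess untagged CBFb-SMMHC; inhibitors lower the FRET ratio by blocking Runt binding to CBFb-SMMHC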
# RUNX1 CBFb TR: inhibitors of human RUNX1 Runt domain binding to CBFb | shares compounds with Runt-CBFb FRET | TR-FRET RUNX1 Runt domain-CBFb binding | inhibition, % at 20 µM | actives 20% (n = 480); in the data active = inhibition above about 40%
# YIC FRET counter: counter-screen for RanGTP-importin-beta inhibitors: YIC FRET probe. shares compounds with RanGTP-Imp inh. Purified YIC probe, intramolecular FRET ratio YFP/CFP. IC50, µM. actives 40% (n = 1,000). AID 435026;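 active = fitted half-maximal inhibitory concentration no more than tenfold above the top dose tested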
# Active calls of the source: *; nt = no result shown. In the library only some 1.2% were active in any assay of this set; here they are far more common.
SMILES,RanGTP-Imp inh,Runt-CBFb FRET,CaV13 ICDI inh,Runt-SMMHC FRET,others
COCCOC(=O)C1=C(C)OC(N)=C(C(=O)OC)C12C(=O)Nc1ccccc12 (stereo not given),16.2*,-1.0,-8.4,2.4,YIC FRET counter=>50
CCOC(=O)C1=C(C)OC(N)=C(C#N)C12C(=O)Nc1ccc(C)cc12 (stereo not given),nt,-3.9,-5.1,-5.8,
CC(=O)OC1C(O)C2=C3C4(C)C1C(C)(C)C(=O)CC4C3(O)C(OC(C)=O)C1(CC1C)C2=O (stereo not given),nt,nt,-11.0,nt,
CCCCCn1c(=O)c(C(=O)Nc2ccccc2)c(O)c2ccccc21,3.7,nt,-4.8,nt,
CCCCn1c(NS(=O)(=O)c2ccccc2)c(C(=O)OCC)c2nc3ccccc3nc21,84.8*,2.6,14.6,8.6,
Cc1cccc(-n2c(O)c(/C=C/C=Nc3ccccc3)c(=O)[nH]c2=O)c1,34.2*,30.6,-3.8,75.0,YIC FRET counter=2.77*
COCCCn1c(N)c(C(=O)Nc2ccccc2)c2nc3ccccc3nc21,19.3*,7.4,-4.4,16.2,YIC FRET counter=25.3*
COCCNC(=O)c1c(NC(=O)c2ccco2)n(Cc2ccccc2)c2nc3ccccc3nc12,30.7*,32.8,nt,98.5*,YIC FRET counter=0.932*
COc1ccc(CCNC(=O)c2c(N)n(CCN3CCOCC3)c3nc4ccccc4nc23)cc1,69.3*,66.8*,-3.3,83.0*,
CCC(C)OC(=O)c1c(N)n(Cc2cccs2)c2nc3ccccc3nc12 (stereo not given),12.5,53.4*,-8.5,94.1*,RUNX1 CBFb TR=28.6
COc1ccc(N2C(=O)CC(N3CC=C(c4ccccc4)CC3)C2=O)cc1 (stereo not given),-0.3,-0.3,-9.7,-4.5,
Cc1ccc(CN2C(=O)NC(=O)C3(Cc4c(nc5ccccn5c4=O)N4CCCCCC43)C2=O)cc1 (stereo not given),1.2,-5.7,-5.9,-6.9,
Fc1ccc(C2NCCc3[nH]cnc32)cc1 (stereo not given),0.3,-0.1,-7.8,-3.3,
Nc1ncc2[nH]cnc2n1,4.8,nt,-5.0,nt,
CCCCn1c(NC(=O)c2ccc(Br)o2)c(C(=O)OCC)c2nc3ccccc3nc21,nt,1.3,-1.3,23.3,
Nc1c(C(=O)NCCc2ccccc2)c2nc3ccccc3nc2n1CCN1CCOCC1,78.3*,57.9*,nt,91.0*,RUNX1 CBFb TR=23.1
CCOC(=O)c1c(N)n(CCN2CCCCC2)c2nc3ccccc3nc12,51.0*,41.3,nt,98.9*,YIC FRET counter=44.9*
O=C1NCN(c2ccccc2)C12CCN(C(c1ccccc1)c1nnnn1C1CCCC1)CC2 (stereo not given),nt,nt,-4.2,nt,
COCCCNC(=O)c1c(NC(=O)c2ccccc2Cl)n(Cc2ccccc2)c2nc3ccccc3nc12,71.4*,21.8,-3.0,63.3*,
Nc1c(C(=O)NCCN2CCOCC2)c2nc3ccccc3nc2n1Cc1ccco1,63.5*,72.2*,nt,nt,
C=C1C/C(=C/C)C(=O)O[C@@H]2CCN3CC=C(COC(=O)[C@]1(C)O)[C@H]23,2.7,2.4,-2.4,-4.4,
O=C(NCCN1CCOCC1)c1ccc(Cl)nc1Cl,10.2,0.0,-19.2,0.4,
Ic1ccccc1CN[C@@H]1C2CCN(CC2)[C@@H]1C(c1ccccc1)c1ccccc1,nt,nt,-5.3,nt,
Nc1c(C(=O)NCCN2CCOCC2)c2nc3ccccc3nc2n1Cc1ccccc1,62.8*,77.6*,-4.5,81.0*,
COCCCn1c(N)c(C(=O)OC(C)COC)c2nc3ccccc3nc21 (stereo not given),25.3*,78.8*,-5.3,94.5*,YIC FRET counter=26.7*
CCCCn1c(N)c(C(=O)NCCN2CCOCC2)c2nc3ccccc3nc21,83.3*,20.9,5.4,65.0*,
CC/C(=N\NC(=O)c1ccccc1)c1c(O)n(Cc2ccccc2)c(=O)[nH]c1=O,6.2,-0.5,-3.0,2.8,
COCCCn1c(N)c(C(=O)NCc2ccco2)c2nc3ccccc3nc21,57.7*,59.6*,-0.4,81.2*,RUNX1 CBFb TR=33.7
C=CCn1c(O)c(/C=N/N2CCCCC2)c(=O)[nH]c1=O,0.7,1.8,-5.3,-5.1,
